The text below walks through data of ChEMBL document CHEMBL1136726, “Synthesis and characterization of iodine-123 labeled 2beta-carbomethoxy-3beta-(4'-((Z)-2-iodoethenyl)phenyl)nortropane. A ligand for in vivo imaging of serotonin transporters by single-photon-emission tomography” (J Med Chem, 2003).

In data set [1] the test system is Rattus norvegicus. The data set is described as follows: Distribution of radioactivity in rat brain 120 min after intravenous administration of iodine labeled compound. The format is ADME, organism-based. Particulars: in vivo, 2 h.
Data set [2] has as its system Rattus norvegicus. The data set is described as follows: Distribution of radioactivity in rat brain hypothalamus 120 min after intravenous administration of iodine labeled compound. The format is ADME, organism-based. To be noted: in vivo, 2 h. The gist of the method:
(§1)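 Male Sprague–Dawley rats (225–300 g) under ketamine received 10 µCi radioligand iv (tail vein) in 10% EtOH/saline. Hypothalamus, prefrontal cortex, striatum, pons and cerebellum were dissected, weighed and gamma-counted. % injected dose/g was taken from decay-corrected counts versus diluted dose. Mean ± SE and range, n=5 (5, 30 min) or 4 (60, 120 min).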

The test system of data set [3] is Rattus norvegicus. The data set is described as follows: Ratio of distribution of radioactivity in rat brain region prefrontal cortex and cerebellum 60 min after intravenous administration of iodine labeled compound in presence of fluvoxamine blocker in study 1. Particulars: in vivo, 1 h. Type of data set: ADME, organism-based.
The test system of data set [4] is Rattus norvegicus. The data set is described as follows: Ratio of distribution of radioactivity in rat brain region striatum and cerebellum 60 min after intravenous administration of iodine labeled compound in absence of blocker in study 2. Type of data set: ADME, organism-based. Particulars: in vivo, 1 h.
Data set [5] deals with Rattus norvegicus. Briefly: Ratio of distribution of radioactivity in rat brain prefrontal cortex and cerebellum 5 min after intravenous administration of iodine labeled compound. Type of data set: ADME, organism-based. To be noted: in vivo. The method in brief:
(§2)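 Male Sprague–Dawley rats (225–300 g) under ketamine anaesthesia were given [123I]ZIENT (10 μCi) in 0.2 mL 10% EtOH/0.9% NaCl into the tail vein, with a saline flush. Hypothalamus, prefrontal cortex, striatum, pons and cerebellum were dissected and gamma-counted. % injected dose/g came from decay-corrected counts against the diluted injected dose, and region/cerebellum ratios were taken from these. Mean ± SE, n=4–5.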

Data set [6] has as its system Rattus norvegicus. The data set is described as follows: Distribution of radioactivity in rat spleen 120 min after intravenous administration of iodine labeled compound. The format is ADME, organism-based. Particulars: in vivo, 2 h. The method in brief:
(§3)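 Tail-vein injection of [123I]ZIENT (10 μCi in 0.2 mL 10% EtOH/0.9% NaCl, then 0.4 mL saline flush) into ketamine-anaesthetised male Sprague–Dawley rats (225–300 g). Animals were killed by cardiac excision at set times. Organs were excised, rinsed, blotted, weighed and gamma-counted. % dose/g was calculated against diluted aliquots of injectate. Mean ± SE, n=4–5.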

For data set [7], the system named is Rattus norvegicus. The data set is described as follows: Ratio of distribution of radioactivity in rat brain region pons and cerebellum 60 min after intravenous administration of iodine labeled compound in absence of blocker in study 1. Particulars: in vivo, 1 h. The format is ADME, organism-based.
The subject of data set [8] is Rattus norvegicus. Briefly: Ratio of distribution of radioactivity in rat brain region pons and cerebellum 60 min after intravenous administration of iodine labeled compound in absence of blocker in study 2. The format is ADME, organism-based. Particulars: in vivo, 1 h.
For data set [9], the system named is Rattus norvegicus. Briefly: Ratio of distribution of radioactivity in rat brain hypothalamus and cerebellum 30 min after intravenous administration of iodine labeled compound. Type of data set: ADME, organism-based. To be noted: in vivo, 0.5 h. The gist of the method:
as §2

Data set [10] has as its system Rattus norvegicus. The data set is described as follows: Ratio of distribution of radioactivity in rat brain region pons and cerebellum 60 min after intravenous administration of iodine labeled compound in presence of fluvoxamine blocker in study 1. To be noted: in vivo, 1 h. The format is ADME, organism-based.
In data set [11] the test system is Rattus norvegicus. The data set is described as follows: Distribution of radioactivity in rat brain region cerebellum 60 min after intravenous administration of iodine labeled compound in presence of RTI-113 blocker in study 2. The format is ADME, organism-based. To be noted: in vivo, 1 h. The gist of the method: (§4)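 Male Sprague–Dawley rats (250–300 g), ketamine-anesthetized. Blocker (2 mg/kg) or none was given iv 15 min before tail-vein radioligand (10 µCi in 0.2 mL 10% EtOH/saline). Rats were killed at 60 min with im pentobarbital. Brain regions were dissected, weighed and gamma-counted. % dose/g was taken from decay-corrected, background-subtracted counts versus the injected dose.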

Data set [12] has as its system Rattus norvegicus. Briefly: Distribution of radioactivity in rat spleen 60 min after intravenous administration of iodine labeled compound. Type of data set: ADME, organism-based. To be noted: in vivo, 1 h. The gist of the method:
as §3

Data set [13] concerns Rattus norvegicus. The data set is described as follows: Distribution of radioactivity in rat brain pons 120 min after intravenous administration of iodine labeled compound. Type of data set: ADME, organism-based. Particulars: in vivo, 2 h. The method in brief:
as §1

Data set [14] deals with Rattus norvegicus. Briefly: Distribution of radioactivity in rat thyroid 120 min after intravenous administration of iodine labeled compound. Particulars: in vivo, 2 h. Type of data set: ADME, organism-based, Thyroid gland. The method in brief:
as §3

Data set [15] relates to Rattus norvegicus. Briefly: Ratio of distribution of radioactivity in rat brain region striatum and cerebellum 60 min after intravenous administration of iodine labeled compound in presence of RTI-113 blocker in study 1. The format is ADME, organism-based. To be noted: in vivo, 1 h.
The subject of data set [16] is Rattus norvegicus. The data set is described as follows: Ratio of distribution of radioactivity in rat brain striatum and cerebellum 120 min after intravenous administration of iodine labeled compound. The format is ADME, organism-based. Particulars: in vivo, 2 h. The gist of the method:
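Male Sprague–Dawley rats (225–300 g), ketamine anesthesia, injected via tail vein with [123I]ZIENT (10 μCi in 0.2 mL 10% EtOH/0.9% NaCl, 0.4 mL saline flush). Killed at 5, 30, 60 or 120 min. Striatum and cerebellum dissected, weighed, γ-counted. Decay-corrected %injected dose/g taken against diluted injectate. Ratio is striatum over cerebellum. Four or five rats per time point, mean ± standard error.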

For data set [17], the system named is Rattus norvegicus. Briefly: Distribution of radioactivity in rat testis 60 min after intravenous administration of iodine labeled compound. The format is ADME, organism-based. Particulars: in vivo, 1 h. The gist of the method: as §3
Data set [18] relates to Rattus norvegicus. The data set is described as follows: Distribution of radioactivity in rat brain striatum 120 min after intravenous administration of iodine labeled compound. Type of data set: ADME, organism-based. To be noted: in vivo, 2 h. The method in brief:
as §2

The subject of data set [19] is Rattus norvegicus. The data set is described as follows: Distribution of radioactivity in rat brain region cerebellum 60 min after intravenous administration of iodine labeled compound in presence of reboxetine blocker in study 2. Type of data set: ADME, organism-based. To be noted: in vivo, 1 h. The method in brief: as §4
For data set [20], the system named is Rattus norvegicus. Briefly: Distribution of radioactivity in rat liver 5 min after intravenous administration of iodine labeled compound. Type of data set: ADME, organism-based. To be noted: in vivo. The method in brief:
as §3

Data set [21] deals with Rattus norvegicus. The data set is described as follows: Distribution of radioactivity in rat brain region cerebellum 60 min after intravenous administration of iodine labeled compound in absence of blocker in study 1. To be noted: in vivo, 1 h. The format is ADME, organism-based. The gist of the method:
as §4

Where “and” joins values, the source holds several entries; their conditions need not be identical. Equal entries are not always repeated.

In the case of `COC(=O)[C@@H]1C2CCC(C[C@@H]1c1ccc(/C=C\I)cc1)N2` (stereo partly specified), the “Distribution (dose/g)” value in data set [1] worked out at 0.39%; in data set [2] it was 0.59%; in data set [3], 1.65%; in data set [4], 3.32%; in data set [5], 1.45%; in data set [6] it was 0.43%. Also, the “Distribution (dose/g)” value in data set [7] turned out to be 2.58%; in data set [8], 2.79%; in data set [9] it was 2.38%; in [10], 1.47%; in [11], 0.25%; in data set [12], 0.61%. The “Distribution (dose/g)” value came out at 0.4% in data set [13]; 1.87% in data set [14]; 2.56% in [15]; 4% in data set [16]; 0.32% in [17]; 0.49% in [18]. For the same molecule, the “Distribution (dose/g)” value in [19] was 0.23%; in [20], 0.38%; in [21], 0.24% and 0.19%.
